Measured values taken from ChEMBL document CHEMBL1124167, “Syntheses and gastric acid antisecretory properties of the H2-receptor antagonist. N-[3-[3-(1-piperidinylmethyl)phenoxy]propyl]thieno[3,4-d]isot hiazol-3-amine 1,1-dioxide and related derivatives” (J Med Chem, 1988).
Active and inactive are the calls of the source. The calls are words filed in the database; no cut-off is given here.

Experiments:
[1] = tested on: Rattus norvegicus; assay: In vivo inhibitory activity against basal acid secretion in pylorus-ligated rat was determined at a dose of 8 mg/kg; type: functional
Method in brief: (§1)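 Male SD/CD rats (190–260 g), fasted 24 h with water, groups of 10. Pylorus ligated under methohexital (40 mg/kg). Drug in 0.25% aqueous methylcellulose given intraduodenally (1 mL/kg) right after ligation. Killed 4 h later. Gastric juice volume × acid concentration (titration to pH 7.0 with 0.1 N NaOH) gives total acid output, expressed as percent inhibition vs vehicle controls.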

[2] = species: Canis familiaris; assay: Efficacy against histamine stimulation was determined in dog; type: functional; details: Canis lupus familiaris
Method in brief: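 Gastric pouch dogs fasted 18 h with water, baseline from two 15-min samples. Drug in 0.9% saline given by oral gavage 30 min before histamine diphosphate (64 μg/kg base, sc). Samples collected at 15-min intervals and acid titrated to pH 7.0 with 0.1 N NaOH. Total acid output summed over 1 h, percent inhibition vs the same dog's saline run, runs ≥3 days apart.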

[3] = tested on: Rattus norvegicus; assay: In vivo inhibitory activity against basal acid secretion in pylorus-ligated rat was determined at a dose of 4 mg/kg; type: functional; method in brief: as §1
[4] = tested on: Rattus norvegicus; assay: In vivo inhibitory activity against basal acid secretion in pylorus-ligated rat was determined at a dose of 4 mg/kg; Inactive

| SMILES | Total acid output [1] [%] | Total acid output [3] [%] | further results |
| --- | --- | --- | --- |
| O=S1(=O)N=C(NCCCOc2cccc(CN3CCCCC3)c2)c2cscc21 | 16 | – | ED50 [2]: 0.35 mg/kg |
| NS(=O)(=O)c1cscc1C(=O)NCCCOc1cccc(C=O)c1 | 94 | – | – |
| CN/C(=C\[N+](=O)[O-])NCCSCc1ccc(CN(C)C)o1 [RANITIDINE] | – | – | ED50 [2]: 0.93 mg/kg |
| Cc1[nH]cnc1CSCCNC1=NS(=O)(=O)c2cscc21 | 87 | – | – |
| CCCN(CCC)Cc1cccc(OCCCNC2=NS(=O)(=O)c3cscc32)c1.Cl | – | 16 | – |
| Cl.NS(=O)(=O)c1cscc1C(=O)NCCCOc1cccc(CN2CCCCC2)c1.O | 36 | – | – |
| O=Cc1cccc(OCCCNC2=NS(=O)(=O)c3cscc32)c1 | – | 89 | Activity [4]: inactive |
| O=S1(=O)N=C(NCCCOc2cccc(CN3CCCCC3)c2)c2sccc21 | 12 | – | – |
| O=S1(=O)N=C(NCCCOc2ccc(CN3CCCCC3)cc2)c2cscc21 | 21 | – | – |
| O=S1(=O)N=C(NCCCOc2cccc(CN3CC=CCC3)c2)c2cscc21 | – | 18 | – |
| N=C(N)Nc1nc(CSCCNC2=NS(=O)(=O)c3cscc32)cs1 | – | 83 | – |
| Cl.O=S1(=O)N=C(NCCCOc2cccc(CN3CCCC3)c2)c2cscc21 | – | 19 | – |
| O=C(c1cccc(OCCCNC2=NS(=O)(=O)c3cscc32)c1)N1CCCCC1 | 94 | – | – |
